From ChEMBL document CHEMBL1157543, “Synthesis and biological evaluation of polysulfated oligosaccharide glycosides as inhibitors of angiogenesis and tumor growth” (J Med Chem, 2010)
Activity calls are given as the source filed them. The rule behind the calls is not given here.

Key:
[1] = test system: Plasma; assay: Anticoagulant activity in human plasma by heptest; type: functional
Outline: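 Heptest clot assay. Plasma (centrifuged 1800g, 10 min, used within 30 min) incubated with compound 2 min at 37 °C. Factor Xa added, 2 min at 37 °C, then clotting started with Recalmix; read on a ball coagulometer. Normal range 13–20 s; means of two determinations.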

[2] = test system: Aorta; assay: Inhibition of angiogenesis in Sprague-Dawley rat aortic endothelium at 50 uM; type: functional, tissue-based
Outline: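 Sprague-Dawley rats (2–4 months old): bisected 1 mm thoracic aortic rings embedded in Matrigel in EBM-2 with 2% FCS, no heparin. Compound added in triplicate, medium replenished every 48 h. Microvessel sprouting scored semiquantitatively by two assessors up to day 8. One-way ANOVA with Dunnett's test.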

[3] = test system: Plasma; assay: Anticoagulant activity in human plasma assessed as activated partial thromboplastin time; type: functional
Outline: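 Pooled normal human plasma spiked with compound in PBS at 0.1 mg/mL (methods give a 0–100 μg/mL range); APTT elevation measured. Normal range 26–36 s. Values are means of two determinations.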

[4] = Plasma clearance in Sprague-Dawley rat at 10 mg/kg, iv and 10 mg/kg, sc; type: ADME, organism-based
Outline: (§1)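 Male Sprague-Dawley rats (n = 2 per route), cannulated the day before. Compound given at 2.8 mg/mL in PBS: iv infusion over 5 min or sc between the scapulae, nominal 10 mg/kg. Arterial blood sampled up to 8 h into tubes with protease inhibitor, KF and EDTA; urine collected to 24 h. Plasma analyzed by LC-MS; noncompartmental analysis.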

[5] = test system: HUVEC; assay: Cytotoxicity against HUVEC; type: cell-based; conditions: human
[6] = test system: B16; assay: Antitumor activity against mouse B16 cells transplanted in C57/BL6 mouse assessed as reduction in tumor volume at 15 mg/kg for 7 days measured on day 10; type: functional; conditions: read-out: TGI
Outline: (§2)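 B16F1 cells grown in DMEM with 10% FCS, 5×10^5 cells in PBS implanted sc between the shoulder blades of C57 mice (n = 10). From day 3, compound given sc in PBS b.i.d. for 7 days at rotating sites. Tumors measured daily as l × w; p < 0.05 taken as significant.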

[7] = test system: B16; assay: Antitumor activity against mouse B16 cells transplanted in C57/BL6 mouse assessed as reduction in tumor volume at 30 mg/kg for 7 days measured on day 10; type: functional; conditions: read-out: TGI; outline: as §2
[8] = Half life in Sprague-Dawley rat at 10 mg/kg, iv; type: ADME, organism-based; set-up: dose 10 mg/kg, route intravenous; conditions: in vivo; outline: as §1
[9] = Half life in Sprague-Dawley rat at 10 mg/kg, sc; type: ADME, organism-based; set-up: dose 10 mg/kg, route subcutaneous; conditions: in vivo; outline: as §1
[10] = target: T1, Heparanase (Homo sapiens, UniProt Q9Y251); assay: Inhibition of human recombinant heparanase
T1 sequence (Q9Y251 whole entry): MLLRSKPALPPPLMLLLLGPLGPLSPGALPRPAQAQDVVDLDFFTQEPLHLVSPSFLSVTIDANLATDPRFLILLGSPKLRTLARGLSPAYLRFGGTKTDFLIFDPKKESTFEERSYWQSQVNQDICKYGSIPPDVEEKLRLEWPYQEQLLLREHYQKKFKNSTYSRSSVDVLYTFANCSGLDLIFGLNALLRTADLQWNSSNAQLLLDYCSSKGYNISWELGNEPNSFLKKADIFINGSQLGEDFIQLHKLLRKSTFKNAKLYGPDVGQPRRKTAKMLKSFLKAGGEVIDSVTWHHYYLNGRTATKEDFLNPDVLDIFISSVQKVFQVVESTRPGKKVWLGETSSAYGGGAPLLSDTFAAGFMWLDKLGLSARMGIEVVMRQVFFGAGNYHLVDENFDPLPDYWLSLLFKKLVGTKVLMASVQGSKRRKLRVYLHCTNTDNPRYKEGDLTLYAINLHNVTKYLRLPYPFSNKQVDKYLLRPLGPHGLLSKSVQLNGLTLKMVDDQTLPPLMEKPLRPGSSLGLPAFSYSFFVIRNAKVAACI
Outline: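 Recombinant human heparanase assayed by ultrafiltration with 3H-labelled heparan sulfate as substrate (Km = 1.64 μM). Ki values with standard error were derived from inhibition response curves.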

[11] = Toxicity in rat aortic endothelium assessed as microvessel sprouts at 10 and 50 uM after 6 or 7 days; type: tissue-based, Sprague-Dawley, Aorta; conditions: ex_vivo, 168 h
Outline: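 Aortic ring viability check: on day 6 or 7, compound or medium was withdrawn and complete medium with VEGF (typically 10 ng/mL) was added for up to 7 more days. New microvessel sprouting was taken as a sign of viable tissue.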

[12] = target: Fibroblast growth factor 1 (Homo sapiens, UniProt P05230); assay: Binding affinity to FGF1 by surface plasmon-based solution affinity assay
Outline: (§3)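 Surface plasmon resonance solution affinity assay on heparin-coated CM4 chips. Buffer: HBS-EP (10 mM HEPES pH 7.4, 150 mM NaCl, 3.0 mM EDTA, 0.005% polysorbate 20). Kd is the mean of at least duplicate measurements ± SD.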

[13] = target: T2, Vascular endothelial growth factor A, long form (Homo sapiens, UniProt P15692); assay: Binding affinity to VEGF by surface plasmon-based solution affinity assay; outline: as §3
T2 sequence (P15692 whole entry): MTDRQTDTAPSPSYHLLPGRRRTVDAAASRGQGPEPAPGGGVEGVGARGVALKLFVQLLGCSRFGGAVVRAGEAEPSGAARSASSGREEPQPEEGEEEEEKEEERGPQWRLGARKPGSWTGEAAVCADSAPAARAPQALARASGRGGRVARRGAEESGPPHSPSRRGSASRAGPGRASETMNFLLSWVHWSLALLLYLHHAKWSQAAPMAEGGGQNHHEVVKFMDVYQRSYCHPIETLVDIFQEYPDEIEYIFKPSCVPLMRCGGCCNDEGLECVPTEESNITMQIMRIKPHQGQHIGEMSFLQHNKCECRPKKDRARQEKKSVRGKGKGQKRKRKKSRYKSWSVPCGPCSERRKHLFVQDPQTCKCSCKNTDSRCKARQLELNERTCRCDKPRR

[14] = target: Fibroblast growth factor 2 (Homo sapiens, UniProt P09038); assay: Binding affinity to FGF2 by surface plasmon-based solution affinity assay
Outline: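 Surface plasmon resonance solution affinity assay on heparin-coated CM4 chips. FGF-2 binding run in HBS-EP containing 300 mM NaCl. Kd is the mean of at least duplicate measurements ± SD.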

[15] = Apparent volume of distribution in Sprague-Dawley rat at 10 mg/kg, iv and 10 mg/kg, sc; type: ADME, organism-based; conditions: in vivo, read-out: Vz; outline: as §1
[16] = Bioavailability in Sprague-Dawley rat at 10 mg/kg, sc; type: ADME, organism-based; conditions: in vivo; outline: as §1

Fibroblast growth factor 2, sequence (P09038 143-288 limits assumed): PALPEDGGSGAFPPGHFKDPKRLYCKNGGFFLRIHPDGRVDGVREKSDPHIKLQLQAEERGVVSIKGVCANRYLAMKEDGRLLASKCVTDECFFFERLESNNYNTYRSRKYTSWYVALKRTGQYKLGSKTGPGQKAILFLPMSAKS
Fibroblast growth factor 1, sequence (P05230 whole entry): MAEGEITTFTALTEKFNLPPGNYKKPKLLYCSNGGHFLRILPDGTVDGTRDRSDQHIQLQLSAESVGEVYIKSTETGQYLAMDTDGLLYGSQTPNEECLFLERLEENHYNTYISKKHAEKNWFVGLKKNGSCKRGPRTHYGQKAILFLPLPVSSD

Compound: CCCCCCCCO[C@H]1O[C@H](COS(=O)(=O)[O-])[C@@H](OS(=O)(=O)[O-])[C@H](OS(=O)(=O)[O-])[C@@H]1O[C@H]1O[C@H](COS(=O)(=O)[O-])[C@@H](OS(=O)(=O)[O-])[C@H](O[C@H]2O[C@H](COS(=O)(=O)[O-])[C@@H](OS(=O)(=O)[O-])[C@H](O[C@H]3O[C@H](COS(=O)(=O)[O-])[C@@H](OS(=O)(=O)[O-])[C@H](O[C@H]4O[C@H](COS(=O)(=O)[O-])[C@@H](OS(=O)(=O)[O-])[C@H](OS(=O)(=O)[O-])[C@@H]4OS(=O)(=O)[O-])[C@@H]3OS(=O)(=O)[O-])[C@@H]2OS(=O)(=O)[O-])[C@@H]1OS(=O)(=O)[O-].[Na+].[Na+].[Na+].[Na+].[Na+].[Na+].[Na+].[Na+].[Na+].[Na+].[Na+].[Na+].[Na+].[Na+].[Na+].[Na+]
- Activity [1]: 124.4 s
- Activity [2]: Active
- Time [3]: 250.8 s
- clearance [4]: 1.4 mL/min/kg
- LC50 [5]: > 100000 nM
- inhibition in vivo at 15 mg/kg [6]: 42%
- inhibition in vivo at 30 mg/kg [7]: 94%
- half-life [8]: 1.1 h
- half-life [9]: 1.1 h
- Ki [10]: 350 nM
- Activity [11]: Toxic
- Kd [12]: 0.161 nM
- Kd [13]: 1.5 nM
- Kd [14]: 82 nM

Compound: CCCCCCCCO[C@H]1O[C@H](COS(=O)(=O)[O-])[C@@H](OS(=O)(=O)[O-])[C@H](OS(=O)(=O)[O-])[C@@H]1O[C@H]1O[C@H](COS(=O)(=O)[O-])[C@@H](OS(=O)(=O)[O-])[C@H](O[C@H]2O[C@H](COS(=O)(=O)[O-])[C@@H](OS(=O)(=O)[O-])[C@H](O[C@H]3O[C@H](COS(=O)(=O)[O-])[C@@H](OS(=O)(=O)[O-])[C@H](OS(=O)(=O)[O-])[C@@H]3OS(=O)(=O)[O-])[C@@H]2OS(=O)(=O)[O-])[C@@H]1OS(=O)(=O)[O-].[Na+].[Na+].[Na+].[Na+].[Na+].[Na+].[Na+].[Na+].[Na+].[Na+].[Na+].[Na+].[Na+]
- Activity [1]: 79.5 s
- Time [3]: 96.7 s
- clearance [4]: 0.2 mL/min/kg
- Vd [15]: 0.026 L/kg
- LC50 [5]: > 100000 nM
- bioavailability [16]: 67%
- inhibition in vivo at 15 mg/kg [6]: 64%
- inhibition in vivo at 30 mg/kg [7]: 86%
- half-life [8]: 1.7 h
- half-life [9]: 1.7 h
- Ki [10]: 330 nM
- Activity [11]: Toxic
- Kd [12]: 0.118 nM
- Kd [13]: 18 nM
- Kd [14]: 160 nM
